The values that follow come from ChEMBL document CHEMBL1152662, “Synthesis and biological evaluation of novel 2-(substituted phenylaminocarbonylmethylthio)-6-(2,6-dichlorobenzyl)-pyrimidin-4(3H)-ones as potent HIV-1 NNRTIs” (Bioorg Med Chem, 2009).

Data set [1] relates to Human immunodeficiency virus 1. The data set is described as follows: Antiviral activity against HIV1 3B infected in human MT4 cells assessed as inhibition of virus-induced cytopathic effect after 5 days by MTT assay. Format: functional, organism-based. As to conditions: Human immunodeficiency virus 1, 3B, MT4, 120 h. In short, it runs like this:
(§1)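 Compounds added at start in triplicate wells (stocks at 10× final) as serial fivefold dilutions; MT-4 cells at 6 × 10⁵ cells/mL infected with HIV-1 IIIB or HIV-2 ROD. Viability read by MTT 5 days post-infection at 540 and 690 nm, median OD of three wells. EC50 is the concentration giving 50% protection against virus-induced cytotoxicity.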
On the technique in general: Damage to the host cells serves as the signal in cytopathic effect assays.

Data set [2] deals with Human immunodeficiency virus 2. The data set is described as follows: Antiviral activity against HIV2 ROD infected in human MT4 cells assessed as inhibition of virus-induced cytopathic effect after 5 days by MTT assay. It is filed as functional, organism-based. As to conditions: Human immunodeficiency virus 2, ISOLATE ROD, MT4, 120 h. An outline of the steps: as §1
Data set [3] can be described thus: Cytotoxicity against mock-infected human MT4 cells after 5 days by MTT assay. Format: cell-based. An outline of the steps:
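Mock-infected MT-4 cells (6 × 10⁵ cells/mL) exposed in triplicate to serial fivefold dilutions, added at start from stocks at 10× final concentration. Viability measured by MTT after 5 days, absorbance at 540 and 690 nm, median OD of three wells. CC50 is the concentration lowering OD540 of mock-infected control by 50%.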
In general terms: Tetrazolium assays rely on reduction of a dye to a coloured formazan, in cell work by metabolically active cells.

A short description of data set [4]: Selectivity index, ratio of CC50 for mock-infected human MT4 cells to EC50 for HIV1 3B infected in human MT4 cells. Format: toxicity, cell-based. Particulars: read-out: Ratio CC50/EC50. An outline of the steps: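 Selectivity index calculated as CC50 over EC50, both from 5-day MTT viability readings in MT-4 cells, mock-infected or HIV-1 IIIB-infected, run in parallel triplicate wells.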

A word on the EC50: it is the concentration giving half of the maximal effect. What is called CC50 is the concentration that lowers cell viability or growth by half. High values mean lower toxicity to the cells, low ones greater toxicity to the cells. Regarding `Cc1ccc(NC(=O)CSc2nc(Cc3c(Cl)cccc3Cl)cc(=O)[nH]2)cc1`, the concentration giving a half-maximal response (EC50) in data set [1] is 0.88 µM; in data set [2] it was over 47.4 µM. For the same compound, the CC50 at 120 h in data set [3] is at least 47.4 µM. Besides, in data set [4], the selectivity ratio was at least 54.
As for `O=C(CSc1nc(Cc2c(Cl)cccc2Cl)cc(=O)[nH]1)Nc1ccc(Cl)c(Cl)c1`, the EC50 in data set [1] is at least 84.6 µM; in data set [2], over 19.6 µM. This compound also returned a 50% cytotoxic concentration (CC50) at 120 h in data set [3] of 19.6 µM.
Consider `Cc1c(Cc2c(Cl)cccc2Cl)nc(SCC(=O)Nc2ccc([N+](=O)[O-])cc2)[nH]c1=O`, for which the results for the EC50 in data set [1] and in data set [2] were 0.99 µM and at least 45.8 µM, respectively. This compound yielded a cytotoxic concentration (CC50) at 120 h in data set [3] of over 261 µM. The selectivity ratio in data set [4] was over 264.
The like results for `COc1ccc(NC(=O)CSc2nc(Cc3c(Cl)cccc3Cl)cc(=O)[nH]2)cc1OC` were, in that order, 4.48 µM, over 166 µM, 166 µM and 28.
The like results for `COc1ccc(NC(=O)CSc2nc(Cc3c(Cl)cccc3Cl)c(C)c(=O)[nH]2)cc1` were, in that order, 2.74 µM, over 10.8 µM, 10.8 µM and 4.
`O=C(CSc1nc(Cc2c(Cl)cccc2Cl)cc(=O)[nH]1)Nc1ccc(F)c(F)c1`: the concentration for a half-maximal effect (EC50) in data set [1] and in data set [2] was over 274 µM in each case. In data set [3], this compound yielded a cytotoxic concentration (CC50) at 120 h of over 274 µM. Further, the selectivity ratio in data set [4] was at least 1.
Turning to `O=C(CSc1nc(Cc2c(Cl)cccc2Cl)cc(=O)[nH]1)Nc1ccc([N+](=O)[O-])cc1`, the 50% effective concentration (EC50) in data set [1] is 2.07 µM; in data set [2], over 269 µM. The compound also came in with a CC50 at 120 h in data set [3] of over 269 µM. Further, the selectivity ratio in data set [4] is over 130.
Consider `Cc1c(Cc2c(Cl)cccc2Cl)nc(SCC(=O)Nc2ccc(F)c(Cl)c2)[nH]c1=O`, for which the 50% effective concentration (EC50) in data set [1] was at least 41.1 µM; in data set [2], over 257 µM. The compound also gave a CC50 at 120 h in data set [3] of over 257 µM. In data set [4], the selectivity ratio is at least 1.
On to `O=C(CSc1nc(Cc2c(Cl)cccc2Cl)cc(=O)[nH]1)Nc1ccc(Br)cc1`, for which the results for the concentration for a half-maximal effect (EC50) in data set [1] and in data set [2] were 0.74 µM and over 22.8 µM, respectively. For the same compound, the CC50 at 120 h in data set [3] is 22.8 µM. In addition, the selectivity ratio in data set [4] came to 31.
On to `Cc1c(Cc2c(Cl)cccc2Cl)nc(SCC(=O)Nc2ccc(Br)cc2)[nH]c1=O`, for which the EC50 is 0.18 µM in data set [1] and over 244 µM in data set [2]. Besides, the half-maximal cytotoxic concentration (CC50) at 120 h in data set [3] was over 244 µM. Moreover, the selectivity ratio in data set [4] is over 1330.
For `O=C(CSc1nc(Cc2c(Cl)cccc2Cl)cc(=O)[nH]1)Nc1ccc(F)c(Cl)c1`, the EC50 in data set [1] and in data set [2] was over 264 µM in each case. Moreover, the cytotoxic concentration (CC50) at 120 h in data set [3] is over 264 µM. The selectivity ratio in data set [4] is under 1.
On to `Cc1c(Cc2c(Cl)cccc2Cl)nc(SCC(=O)Nc2ccc(Cl)c(Cl)c2)[nH]c1=O`, for which the concentration for a half-maximal effect (EC50) was at least 2.82 µM in data set [1] and over 248 µM in data set [2]. For the same compound, the half-maximal cytotoxic concentration (CC50) at 120 h in data set [3] is over 248 µM. Besides, the selectivity ratio in data set [4] was at least 88.
In the case of `Cc1c(Cc2c(Cl)cccc2Cl)nc(SCC(=O)Nc2ccc(Cl)cc2)[nH]c1=O`, the figures for the EC50 in data set [1] and in data set [2] were 0.32 µM and over 267 µM, respectively. This compound also registered a 50% cytotoxic concentration (CC50) at 120 h in data set [3] of over 267 µM. The selectivity ratio in data set [4] was over 836.
For `O=C(CSc1nc(Cc2c(Cl)cccc2Cl)cc(=O)[nH]1)Nc1ccc(Cl)cc1`, the figures for the EC50 in data set [1] and in data set [2] were 0.95 µM and over 24.8 µM, respectively. The CC50 at 120 h in data set [3] was found to be 24.8 µM. In data set [4], the selectivity ratio is 23.
For the compound `COc1ccc(NC(=O)CSc2nc(Cc3c(Cl)cccc3Cl)c(C)c(=O)[nH]2)cc1OC`, the half-maximal effective concentration (EC50) in data set [1] was 1.45 µM; in data set [2], over 253 µM. This compound yielded a 50% cytotoxic concentration (CC50) at 120 h in data set [3] of over 253 µM. In addition, the selectivity ratio in data set [4] is over 175.
As to `Cc1c(Cc2c(Cl)cccc2Cl)nc(SCC(=O)Nc2ccc(F)c(F)c2)[nH]c1=O`, the concentration for a half-maximal effect (EC50) in data set [1] was 0.69 µM; in data set [2], over 266 µM. In data set [3], this compound gave a CC50 at 120 h of over 266 µM. In addition, the selectivity ratio in data set [4] was over 387.
`COc1ccc(NC(=O)CSc2nc(Cc3c(Cl)cccc3Cl)cc(=O)[nH]2)cc1`: the concentration giving a half-maximal response (EC50) in data set [1] was 0.92 µM; in data set [2], over 25.2 µM. In data set [3], this compound had a CC50 at 120 h of 25.5 µM. Further, the selectivity ratio in data set [4] turned out to be 28.
